Measurements as given in ChEMBL document CHEMBL1124636, “3,4-Dihydro-2H-1-benzopyran-2-carboxylic acids and related compounds as leukotriene antagonists” (J Med Chem, 1989).

Legend:
Cavia porcellus [1] = assay: (§1) Inhibition of leukotriene D4 induced bronchoconstriction in anesthetized guinea pigs after aerosol administration as 1% solution; assay type: functional
In short: (§2)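 Guinea pigs given propranolol 0.1 mg/kg iv 5 min before 5-min ultrasonic nebulizer exposure to aqueous, NaOH-neutralized drug (% w/v) or distilled water, breathing spontaneously. LTD4 50 µg/kg iv 30 s after exposure; tracheal pressure change.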

Cavia porcellus [2] = assay: (§3) Inhibition of leukotriene D4 induced bronchoconstriction in anesthetized guinea pigs after intravenous administration at a dose of 10 mg/kg; assay type: functional; details: for ED50: read-out: ID50 (the source's name)
In short: (§4)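 Male Hartley guinea pigs, 400–600 g, urethane 2 g/kg ip, jugular cannula, propranolol 0.1 mg/kg iv 5 min before challenge, succinylcholine 1.2 mg/kg iv, ventilated. Vehicle or drug iv 30 s before LTD4 25 µg/kg iv; tracheal pressure change.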

[3] = system: Cysteinyl leukotriene receptor (Cavia porcellus); assay: Inhibitory activity to block binding of [3H]leukotriene D4 to LTD4 receptor sites in homogenized guinea pig lung at 10 uM
Cavia porcellus [4] = assay: as §1; assay type: functional, organism-based; in short: as §2
Cavia porcellus [5] = assay: Inhibition of leukotriene D4 induced bronchoconstriction in anesthetized guinea pigs after intravenous administration; assay type: functional; details: read-out: ID50 (the source's name); in short: as §4
[6] = system: Cysteinyl leukotriene receptor (Cavia porcellus); assay: Inhibitory activity to block binding of [3H]leukotriene D4 to Cysteinyl leukotriene D4 receptor sites in homogenized guinea pig lung at 10 uM
[7] = target: Cysteinyl leukotriene receptor (Cavia porcellus); assay: Inhibitory activity to block binding of [3H]leukotriene D4 to LTD4 receptor sites in homogenized guinea pig lung
[8] = target: T1, Cysteinyl leukotriene receptor 1 (Cavia porcellus, UniProt Q2NNR5); assay: Inhibitory activity of compound to block binding of [3H]leukotriene D4 to Cysteinyl leukotriene D4 receptor sites in homogenized guinea pig lung
T1 sequence (Q2NNR5 whole entry): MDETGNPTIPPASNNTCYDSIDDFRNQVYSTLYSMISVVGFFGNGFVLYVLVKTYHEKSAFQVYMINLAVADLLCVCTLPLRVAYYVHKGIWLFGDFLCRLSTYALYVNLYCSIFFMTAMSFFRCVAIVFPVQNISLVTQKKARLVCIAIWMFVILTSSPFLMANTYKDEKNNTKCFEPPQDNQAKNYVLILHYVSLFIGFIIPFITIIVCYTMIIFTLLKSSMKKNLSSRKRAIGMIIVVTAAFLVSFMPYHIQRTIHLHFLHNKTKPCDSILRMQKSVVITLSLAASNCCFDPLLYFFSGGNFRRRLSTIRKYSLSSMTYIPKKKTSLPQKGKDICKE
In short: (§5)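 Lung from male Hartley guinea pigs (400–500 g), homogenized in sucrose/Tris pH 7.5 with protease inhibitors; 30000g membrane pellet in 10 mM PIPES pH 7.5, 50 mM NaCl. Binding: Tyrode, 0.1% BSA, 1 mM glycine, 1 mM cysteine, 3.5 nM [3H]LTD4, 100–200 µg protein, 20 °C, 30 min; glass-fiber filtration. Nonspecific with 10^-6 M LTD4. Triplicate screen at 10 µM; IC50 by linear regression.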

Rattus norvegicus = species on record: Rattus norvegicus; assay: Inhibitory activity to inhibit Inophore-induced arachidonic acid metabolism (inhibition of LTB4 formation) in rat; assay type: functional, organism-based
In short: (§6)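 Rat peritoneal macrophages adhered 90 min at 37 °C, labeled with [14C]arachidonic acid 90 min, washed. Compound 30 min at 37 °C, then A23187 0.5 µM for 20 min. LTB4 and PGE2 in medium by radioimmunoassay.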

[9] = Inhibitory activity to inhibit Inophore-induced arachidonic acid metabolism (inhibition of PGE-2 formation) in rat; assay type: functional; in short: as §6
[10] = target: Dual specificity calcium/calmodulin-dependent 3',5'-cyclic nucleotide phosphodiesterase 1A (Bos taurus, UniProt P14100); assay: Inhibition of bovine heart Phosphodiesterase 1A
[11] = target: T2, Cysteinyl leukotriene receptor 1 (Cavia porcellus) (UniProt Q2NNR5); assay: as §1; details: concentration not given here; in short: as §2
T2 sequence (whole entry): T1 sequence (Q2NNR5 whole entry)

[12] = target: T2, Cysteinyl leukotriene receptor 1 (Cavia porcellus); assay: as §3; assay type: organism-based; set-up: dose 10 mg/kg; in short: as §4
[13] = target: T2, Cysteinyl leukotriene receptor 1 (Cavia porcellus); assay: Inhibitory activity of compound to block binding of radiolabeled Cysteinyl leukotriene D4 receptor sites in homogenized guinea pig lung at 10 uM; in short: as §5
[14] = system: Cysteinyl leukotriene receptor (Cavia porcellus); assay: Inhibitory activity of compound to block binding of radiolabeled leukotriene D4 to receptor sites in homogenized guinea pig lung at 10 uM
Cavia porcellus [15] = assay: In vivo guinea pig bronchoconstriction against leukotriene C4 when administered a compound dose (mg/kg) intravenously; assay type: functional; details: Lung, iv, read-out: ID50 (the source's name)
Cavia porcellus [16] = assay: In vivo guinea pig bronchoconstriction against leukotriene D4 when administered a compound dose (mg/kg) intravenously; assay type: functional; details: Lung, iv, read-out: ID50 (the source's name); in short: as §4
Cavia porcellus [17] = species on record: Cavia porcellus; assay: In vitro activity to inhibit leukotriene D4 induced contraction of guinea pig trachea; assay type: functional; details: read-out: pA2 (converted)
In short: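 Guinea pig tracheal smooth muscle contracted by LTD4; pA2 and Schild slope reported.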

Cavia porcellus [18] = species on record: Cavia porcellus; assay: In vitro activity to inhibit SRS-A induced contraction of guinea pig ileum

Sequence of Dual specificity calcium/calmodulin-dependent 3',5'-cyclic nucleotide phosphodiesterase 1A (P14100 whole entry): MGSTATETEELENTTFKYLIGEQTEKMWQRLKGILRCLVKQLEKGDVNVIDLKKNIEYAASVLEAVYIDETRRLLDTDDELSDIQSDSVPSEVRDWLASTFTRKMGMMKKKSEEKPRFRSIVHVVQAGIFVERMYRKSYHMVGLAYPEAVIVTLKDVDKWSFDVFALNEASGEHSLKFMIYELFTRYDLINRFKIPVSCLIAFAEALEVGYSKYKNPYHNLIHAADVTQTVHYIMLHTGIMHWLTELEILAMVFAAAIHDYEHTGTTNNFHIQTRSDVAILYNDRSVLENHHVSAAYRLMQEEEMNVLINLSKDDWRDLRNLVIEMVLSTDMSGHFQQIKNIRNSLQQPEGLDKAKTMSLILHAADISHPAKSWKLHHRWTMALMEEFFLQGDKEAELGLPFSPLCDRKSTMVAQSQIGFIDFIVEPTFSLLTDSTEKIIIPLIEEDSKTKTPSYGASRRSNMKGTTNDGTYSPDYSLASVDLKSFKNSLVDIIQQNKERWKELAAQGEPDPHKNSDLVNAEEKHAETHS

Row | inhibition [3] [%] | inhibition [6] [%] | Structure (SMILES) | Inhibition (Cavia porcellus [1]) [%] | inhibition in vivo at 10 mg/kg (Cavia porcellus [2]) [%] | other results
1 | 45 | – | CCCc1c(OCCCCCOc2cc3c(cc2Cl)CCC(C(=O)O)O3)ccc(C(C)=O)c1O (stereo not given) | 0 | 16 | –
2 | – | – | CCCc1c(OCCCCc2nnn[nH]2)ccc(C(C)=O)c1O [TOMELUKAST] | 62 | 77 | IC50 (Cavia porcellus [4]): 0.4 % conc; ED50 (Cavia porcellus [5]): 5 mg/kg
3 | – | 26 | CCCc1c(OCc2ccccc2CCOc2cc3c(cc2C(C)=O)CCC(C(=O)O)O3)ccc(C(C)=O)c1O (stereo not given) | 12 | 24 | –
4 | – | 12 | CCCc1c(OCCCCCOc2cc3c(cc2C(C)=O)CC(C(=O)O)O3)ccc(C(C)=O)c1O (stereo not given) | 88 | 25 | IC50 (Cavia porcellus [4]): 0.04 % conc
5 | 94 | – | CCCc1c(OCCCOc2cc(NC(=O)c3nn[nH]n3)c(C)cc2Cl)ccc(C(C)=O)c1O [CGP-35949] | – | 49 | IC50 [7]: 1 µM
6 | – | 47 | CCCc1c(O)c(C(C)=O)cc(Cl)c1OCCCCCOc1cc2c(cc1C(C)=O)CCC(C(=O)O)O2 (stereo not given) | 10 | 11 | –
7 | – | 8 | CCCc1c(OCCOCCOc2cc3c(cc2C(C)=O)CCC(C(=O)O)O3)ccc(C(C)=O)c1O (stereo not given) | 31 | 50 | ED50 (Cavia porcellus [5]): 10 mg/kg
8 | – | 52 | CCCc1c(OCCCCCOc2cc3c(cc2C(=O)CC)CCC(C(=O)O)O3)ccc(C(C)=O)c1O (stereo not given) | 60 | 7 | IC50 (Cavia porcellus [4]): 0.3 % conc
9 | 98 | – | COc1cc(C(=O)NS(=O)(=O)c2ccccc2)ccc1Cn1ncc2ccc(NC(=O)OC3CCCC3)cc21 [ICI-198615] | 99 | 100 | IC50 (Cavia porcellus [4]): 0.006 % conc; ED50 (Cavia porcellus [5]): 0.03 mg/kg; IC50 [7]: 0.001 µM
10 | – | 60 | CCCc1c(OCc2cccc(COc3cc4c(cc3C(C)=O)CCC(C(=O)O)O4)c2)ccc(C(C)=O)c1O (stereo not given) | 28 | 20 | IC50 [8]: 7 µM
11 | 72 | – | CCCc1c(OCCCCCOc2ccc3c(c2C(C)=O)OC(C(=O)O)CC3)ccc(C(C)=O)c1O (stereo not given) | 1 | 19 | IC50 [7]: 5 µM
12 | – | – | CC(C)c1ccc2c(c1)c(SC(C)(C)C)c(CC(C)(C)C(=O)O)n2Cc1ccc(Cl)cc1 | – | – | IC50 (Rattus norvegicus): 0.2 µM; IC50 [9]: 5 µM
13 | 0 | – | CC(=O)c1ccc(OCCCCCOc2cc3c(cc2C(C)=O)CCC(C(=O)O)O3)cc1O (stereo not given) | 0 | 85 | ED50 (Cavia porcellus [5]): 5 mg/kg
14 | – | – | CCCc1c(OCCCSc2ccc([C@@H](O)[C@H](C)CC(=O)O)cc2)ccc(C(C)=O)c1O [L-649923] | – | 72 | ED50 (Cavia porcellus [5]): 6 mg/kg
15 | 64 | – | CCCc1c(OCCCCCOc2cc3c(cc2C(C)=O)CCC(C)(C(=O)O)O3)ccc(C(C)=O)c1O (stereo not given) | 85 | 50 | IC50 (Cavia porcellus [4]): 0.2 % conc; ED50 (Cavia porcellus [5]): 10 mg/kg; IC50 [7]: 6 µM
16 | – | 63 | CCCc1c(OCCCOc2cc3c(cc2C(C)=O)CCC(C(=O)O)O3)ccc(C(C)=O)c1O (stereo not given) | 31 | 35 | IC50 [8]: 6 µM
17 | – | 0 | CCCc1c(OCCCS(=O)(=O)c2ccc(C(=O)CCC(=O)O)cc2)ccc(C(C)=O)c1O [L-648051] | 70 | 73 | IC50 (Cavia porcellus [4]): 0.7 % conc; ED50 (Cavia porcellus [5]): 6 mg/kg
18 | – | 65 | CCCc1c(OCCCCCOc2cc3c(cc2C(C)=O)CCC(C(=O)O)C3)ccc(C(C)=O)c1O (stereo not given) | 23 | 51 | IC50 [8]: 7 µM; ED50 (Cavia porcellus [2]): 10 mg/kg
19 | – | – | CC(C)C(C)c1nc2c(=O)[nH]c(=O)[nH]c2[nH]1 (stereo not given) | – | – | IC50 [10]: 100 µM

Row | inhibition [3] [%] | inhibition [6] [%] | Structure (SMILES) | Inhibition (Cavia porcellus [1]) [%] | inhibition in vivo at 10 mg/kg (Cavia porcellus [2]) [%] | other results
20 | – | – | O=S(=O)(Nc1cccc(OCc2ccc3ccccc3n2)c1)C(F)(F)F [RITOLUKAST] | – | 61 | ED50 (Cavia porcellus [5]): 4 mg/kg
21 | – | 20 | CCCc1c(OCCCCCCc2cc3c(cc2C(C)=O)CCC(C(=O)O)O3)ccc(C(C)=O)c1O (stereo not given) | 65 | 46 | IC50 (Cavia porcellus [4]): 0.3 % conc
22 | 65 | – | CCCc1c(OCCCCCOc2cc(OCC(=O)O)ccc2C(C)=O)ccc(C(C)=O)c1O | 46 | 20 | IC50 (Cavia porcellus [4]): 1 % conc; IC50 [7]: 5 µM
23 | – | – | CCCc1c(OCCCCCOc2c(C(C)=O)cc3c(c2CCC)OC(C(=O)O)CC3)ccc(C(C)=O)c1O (stereo not given) | – | – | inhibition [11]: 44%
24 | 94 | – | CCCc1c(OCCCCCOc2cc3c(cc2C(C)=O)CCC(CCC(=O)O)O3)ccc(C(C)=O)c1O (stereo not given) | 31 | 86 | ED50 (Cavia porcellus [2]): 5 mg/kg; IC50 [7]: 2 µM
25 | – | – | CCCCCCCCCCCCc1ccccc1C(SCCC(=O)O)SCCC(=O)O | – | – | inhibition [11]: 39%; inhibition [12]: 29%; inhibition [13]: 24%
26 | – | – | COc1ccc2c(c1)c(CC(=O)O)c(C)n2C(=O)c1ccc(Cl)cc1 [INDOMETHACIN] | – | – | IC50 (Rattus norvegicus): 60 µM; IC50 [9]: 0.1 µM
27 | – | 11 | CCCc1c(OCCCCCOc2ccc3c(c2)OC(C(=O)O)CC3)ccc(C(C)=O)c1O (stereo not given) | 50 | 0 | IC50 (Cavia porcellus [4]): 1 % conc
28 | 48 | – | CCCc1c(OCCCCCOc2cc3c(cc2[N+](=O)[O-])CCC(C(=O)O)O3)ccc(C(C)=O)c1O (stereo not given) | 0 | 18 | –
29 | – | – | O=C(O)CCSC(SCCC(=O)O)c1ccccc1CCCCCCCCc1ccccc1 | 58 | 20 | Inhibition [14]: 81%
30 | – | – | CCCc1c(OCCCCCOc2cc3c(cc2C(C)=O)CC[C@H](C(=O)O)O3)ccc(C(C)=O)c1O | – | – | ED50 (Cavia porcellus [15]): 6 mg/kg; ED50 (Cavia porcellus [16]): 4 mg/kg; Kb (Cavia porcellus [17]): 0.794 µM; IC50 (Cavia porcellus [18]): 0.1 µM
31 | – | – | Cn1c(=O)c2[nH]cnc2n(C)c1=O [THEOPHYLLINE] | – | – | IC50 [10]: 500 µM
32 | 47 | – | CCCc1c(OCCCCCOc2cc3c(cc2C(C)=O)CCC(CCCCC(=O)O)O3)ccc(C(C)=O)c1O (stereo not given) | – | 10 | –
33 | – | 96 | CCCc1c(OCCCCCCOc2cc3c(cc2C(C)=O)CCC(C(=O)O)O3)ccc(C(C)=O)c1O (stereo not given) | 36 | 66 | IC50 [8]: 5 µM; ED50 (Cavia porcellus [5]): 5 mg/kg
34 | – | 57 | CCCc1c(OCCCCCOc2cc3c(cc2Br)CCC(C(=O)O)O3)ccc(C(C)=O)c1O (stereo not given) | 0 | 13 | –
35 | 68 | – | CCCc1c(OCCC(C)(C)CCOc2cc3c(cc2C(C)=O)CCC(C(=O)O)O3)ccc(C(C)=O)c1O (stereo not given) | 23 | 15 | IC50 [7]: 7 µM
36 | – | 26 | CCCc1c(OCCCCOc2cc3c(cc2C(C)=O)CCC(C(=O)O)O3)ccc(C(C)=O)c1O (stereo not given) | 37 | 36 | –
37 | 81 | – | CCCc1c(OCCCCCOc2cc3c(cc2C(C)=O)CCC2(CCC(C(=O)O)CC2)O3)ccc(C(C)=O)c1O (stereo not given) | 83 | 32 | IC50 (Cavia porcellus [4]): 0.08 % conc; IC50 [7]: 4 µM
38 | 87 | – | CCCc1c(OCCCCCOc2cc3c(cc2C(C)=O)CCC(C(=O)NS(=O)(=O)c2ccccc2)O3)ccc(C(C)=O)c1O (stereo not given) | 53 | 26 | IC50 (Cavia porcellus [4]): 1 % conc; IC50 [7]: 2 µM
